Key:
[1] = tested on: Hsp90 client proteins (EGFR, Her2, C-Raf) and Hsp90 in MCF7 cells; assay: Western blot for Hsp90 client proteins and Hsp90, MCF7 lysates; format: cell-based; details: MCF7, 12 h
Outline: (§1)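 MCF7 (Advanced DMEM/F12, 2 mM L-glutamine) or A549 (F12K) cells, with 10% FBS and pen/strep at 37 °C, 5% CO2. […] M-PER lysates with protease/phosphatase inhibitors, 15 µg protein on reducing 10% gels, PVDF, HRP-chemiluminescence.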

[2] = tested on: Hsp90 client proteins (EGFR, Her2, C-Raf) and Hsp90 in A549 cells; assay: Western blot for Hsp90 client proteins and Hsp90, A549 lysates; format: cell-based; details: for Hsp90 client levels: A549, 12 or 24 h
Outline: as §1

[3] = tested on: A549 lung cancer cell line; assay: Anti-proliferation; format: cell-based; details: 0.15 μM versus 1.7 μM
[4] = tested on: Hsp90 luciferase refolding activity in PC3-MM2 cells; assay: Luciferase refolding assay; format: cell-based; details: 0–100 μM, 1 h
Outline: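 Heat-denatured luciferase: luciferase-expressing PC3-MM2 cells were heated 8–12 min at 50 °C in DMEM until luminescence was 1% of initial. They were added (60,000 cells/100 µL final) to test compound, 0–100 µM, 1% DMSO final, and incubated 1 h. Luciferin/CoA/ATP reagent (tricine pH 7.8) was added and luminescence read immediately (0.5 s). Refolding was normalized to 1% DMSO = 100%. Triplicate concentrations, dose-response curves.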

[5] = tested on: MAPK pathway (EGFR, C-Raf, MEK, ERK, p-MEK, p-ERK) in A549 cells; assay: Western blot for MAPK pathway proteins, p-MEK and p-ERK, A549 lysates; format: cell-based
[6] = tested on: p-Akt and total Akt in A549 cells; assay: Western blot for p-Akt and total Akt, A549 lysates; format: cell-based; details: A549, 2 to 12 h (Supplementary Figure 2)
[7] = tested on: Her3 and wild-type B-Raf in A549 cells; assay: Western blot for Her3 and wild-type B-Raf; format: cell-based; details: for Her3 and wild-type B-Raf levels, control compounds: A549, 12 and 24 h, five-times the reported IC50
Outline: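 Cells harvested in cold PBS, lysed in M-PER with protease/phosphatase inhibitors, 15 µg protein resolved on reducing 10% gels, transferred to PVDF, immunoblotted for Her3 and B-Raf, HRP-chemiluminescent detection.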

[8] = target: wild type B-Raf / c-Raf heterodimer in A549 cells (Homo sapiens, UniProt P15056); assay: Co-immunoprecipitation of B-Raf, A549 lysates; format: cell-based; details: A549, 24 h, five-times IC50
Sequence of wild type B-Raf / c-Raf heterodimer in A549 cells (P15056 whole entry, one chain of several): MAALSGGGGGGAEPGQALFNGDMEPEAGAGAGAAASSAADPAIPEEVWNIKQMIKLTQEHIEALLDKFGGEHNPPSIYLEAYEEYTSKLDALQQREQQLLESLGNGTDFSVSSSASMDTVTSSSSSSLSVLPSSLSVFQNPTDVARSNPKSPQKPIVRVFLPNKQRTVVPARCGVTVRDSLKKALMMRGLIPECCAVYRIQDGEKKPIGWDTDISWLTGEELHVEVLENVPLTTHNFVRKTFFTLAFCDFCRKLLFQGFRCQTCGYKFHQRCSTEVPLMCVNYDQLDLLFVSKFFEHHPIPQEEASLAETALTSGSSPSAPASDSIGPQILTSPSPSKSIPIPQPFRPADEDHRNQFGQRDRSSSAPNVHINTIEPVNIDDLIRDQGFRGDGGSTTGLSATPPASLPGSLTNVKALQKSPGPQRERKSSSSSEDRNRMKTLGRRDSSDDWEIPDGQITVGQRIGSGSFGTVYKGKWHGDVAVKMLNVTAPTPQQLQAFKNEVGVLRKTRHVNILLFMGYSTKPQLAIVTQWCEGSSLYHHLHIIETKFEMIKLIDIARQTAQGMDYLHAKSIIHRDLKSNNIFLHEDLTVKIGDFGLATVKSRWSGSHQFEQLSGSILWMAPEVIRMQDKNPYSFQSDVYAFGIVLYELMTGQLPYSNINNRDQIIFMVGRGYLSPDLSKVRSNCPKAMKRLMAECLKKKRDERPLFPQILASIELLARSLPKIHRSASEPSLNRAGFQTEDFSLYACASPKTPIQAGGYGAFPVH

[9] = tested on: A549 lung cancer cell line; details: cited from earlier work
[10] = tested on: Hsp90 client proteins and Hsp90; assay: Western blot for clients and Hsp90 with geldanamycin; format: cell-based; details: Supplementary Figure 1
[11] = A549, 750 nM, 2 to 12 h, vs vehicle

## Cc1c(OC2CCN(C)CC2)ccc2cc(NC(=O)Nc3ccccc3)c(=O)oc12 [Compound 1, 1-(8-methyl-7-((1-methylpiperidin-4-yl)oxy)-2-oxo-2H-chromen-3-yl)-3-phenylurea]
[1]; high concentration (five-times IC50), vs vehicle
  Hsp90 client levels (EGFR, Her2, C-Raf): decreased levels
[1]; low and high concentrations
  Hsp90 levels: comparable to vehicle
[2]; A549, 12 h, high concentration (five-times IC50), vs vehicle
  Hsp90 client levels (EGFR, Her2, C-Raf): decreased levels
[2]; A549, 12 h, low and high concentrations
  Hsp90 levels: comparable to vehicle

## COc1cccc(-c2cc(NC(=O)Nc3cc4ccc(OC5CCN(C)CC5)c(C)c4oc3=O)ccc2OC)c1 [Compound 2, 1-(3′,6-dimethoxy-[1,1′-biphenyl]-3-yl)-3-(8-methyl-7-((1-methylpiperidin-4-yl)oxy)-2-oxo-2H-chromen-3-yl)urea]
[3]
  IC50 of 2 relative to IC50 of TAK-632: one tenth
[1]; low (half IC50) and high (five-times IC50) concentrations
  Hsp90 client protein levels: unchanged
[2]; A549, 12 h, low (half IC50) and high (five-times IC50) concentrations
  Hsp90 client protein levels: unchanged
[4]
  Inhibition of firefly luciferase re-maturation: does not inhibit
[5]; [11]
  EGFR and C-Raf levels: remained constant
  Total MEK and ERK levels: remained constant
[5]; A549, 750 nM, 12 h
  p-MEK levels: undetectable
[5]; A549, 12 h, high concentration (five-times IC50, 750 nM)
  p-MEK and p-ERK levels: significantly lower levels
[5]; A549, 12 h, low concentration (half IC50, 70nM)
  p-MEK and p-ERK levels: little effect
[5]; A549, 24 h, 750 nM
  p-MEK and p-ERK levels: only slightly increased compared to 12 hours
[6]
  p-Akt and total Akt levels: unaffected
[7]; A549, 24 h, five-times IC50
  Her3 and wild-type B-Raf levels: comparable to vehicle
[8]
  Dimerization of wild type B-Raf and c-Raf (co-immunoprecipitation): does not result in dimerization

## Cc1c(OC2CCN(C)CC2)ccc2cc(NC(=O)Nc3cccc(-c4ccccc4)c3)c(=O)oc12 [Compound 3, 1-([1,1′-biphenyl]-3-yl)-3-(8-methyl-7-((1-methylpiperidin-4-yl)oxy)-2-oxo-2H-chromen-3-yl)urea]
[2]; A549, 24 h, five-times IC50
  Hsp90-dependent client protein levels: decreased levels
  Hsp90 levels: constant levels

## COc1ccc(NC(=O)Nc2cc3ccc(OC4CCN(C)CC4)c(C)c3oc2=O)cc1-c1ccccc1 [Compound 4, 1-(6-methoxy-[1,1′-biphenyl]-3-yl)-3-(8-methyl-7-((1-methylpiperidin-4-yl)oxy)-2-oxo-2H-chromen-3-yl)urea]
[2]; five-times IC50
  Hsp90 client levels: did not result in decreased client levels
[5]; A549, 12 h, five-times IC50, vs vehicle
  p-MEK and pERK levels: decreased
[5]; A549, 24 h, five-times IC50
  p-MEK and p-ERK levels: reestablished

## COc1cccc(-c2cccc(NC(=O)Nc3cc4ccc(OC5CCN(C)CC5)c(C)c4oc3=O)c2)c1 [Compound 5, 1-(3′-methoxy-[1,1′-biphenyl]-3-yl)-3-(8-methyl-7-((1-methylpiperidin-4-yl)oxy)-2-oxo-2H-chromen-3-yl)urea]
[2]; five-times IC50
  Hsp90 client levels: did not result in decreased client levels
[5]; A549, 12 and 24 h, five-times IC50
  p-MEK levels: unchanged
[5]; A549, 12 h, five-times IC50
  p-ERK levels: decreased
[5]; A549, 24 h, five-times IC50
  p-ERK levels: comparable to vehicle
  p-MEK and p-ERK levels: reestablished

## N#Cc1c(Oc2ccc(F)c(NC(=O)Cc3cccc(C(F)(F)F)c3)c2)ccc2nc(NC(=O)C3CC3)sc12 [TAK-632]
[7]
  Her3 and wild-type B-Raf levels, control compounds: remained unaffected
[9]; read-out: IC50 value against A549 (reported), A549 lung cancer cell line
  IC50: 1700 nM

## COC1=C2C[C@@H](C)C[C@H](OC)[C@H](O)[C@@H](C)/C=C(\C)[C@H](OC(N)=O)[C@@H](OC)/C=C\C=C(/C)C(=O)NC(=CC1=O)C2=O [geldanamycin (GDA), geldanamycin]
[10]
  Hsp90 client levels: decreased client levels
[10]; at concentrations that decreased clients
  Cellular levels of Hsp90: increased cellular levels of Hsp90

## CNC(=O)c1cc(Oc2ccc(NC(=O)Nc3ccc(Cl)c(C(F)(F)F)c3)cc2)ccn1 [sorafenib]
[7]; A549, sorafenib at five-times the reported IC50 (14 μM), 12 and 24 h
  Her3 levels: time-dependent increase

## CCCS(=O)(=O)Nc1ccc(F)c(C(=O)c2c[nH]c3ncc(-c4ccc(Cl)cc4)cc23)c1F [vemurafenib]
[7]
  Her3 and wild-type B-Raf levels, control compounds: little effect
[9]; A549 expresses only wild-type B-Raf
  Activity against the A549 cell line: relatively inactive
